From PubChem BioAssay
An excerpt weighted towards active compounds, which were near 1.3% of everything screened.
FN deposition inh = fibronectin deposition inhibition | actives 0.086% (n = 350,000) | AH1F fibroblasts, Alexa488-fibronectin deposition fluorescence, overnight | AID 743247 | inhibition, % at 12.6 µM;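 active means mean inhibition across replicates of 30% or more, regardless of how many single replicates reach that level; inconclusive means mean under 30% yet at least half of replicates reach 30%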;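 further: positive control wells lacked labelled fibronectin entirely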
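Material: AH1F fibroblast monolayer depositing Alexa488-labelled fibronectin into matrix | Input: 10000 AH1F cells/well | Medium: DMEM plus 2% serum, read in PBS | Reagent: Alexa488-fibronectin, 24 nM final in well | Compound dosing: One dose per compound, pinned | Schedule: 1 h adhesion, overnight exposure | Measured by: Fluorescence at 485 nm excitation, 525 nm emission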
RAD52 inh = RAD52 (human) annealing inhibition; recombinant RAD52 DNA annealing, FRET fluorescence; actives 0.46% (n = 360,000); inhibition, % at 18.7 µM;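 active means every replicate showing at least 50% inhibition; inconclusive means mean inhibition at least 50% but not in every replicate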
PAX8 reporter = PAX8 transcriptional activity inhibition; RMG-I TPO-luciferase reporter, SteadyGlo, 24 h; inhibition, % at 12.6 µM; actives 1.2% (n = 360,000);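 active means mean replicate inhibition at least 60% with every replicate also reaching 60%; inconclusive means only one of the two criteria is met; inactive means mean below 60% and not all replicates reaching 60%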;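 further: luciferase light reporting Pax8 driven TPO promoter activity; plate controls were median of neutral control wells for no effect and mitoxantrone controls for full effect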
RAD54 inh = blocks human RAD54 Holliday junction branch migration | Q92698 | FAM/BHQ fluorescence | inhibition, % at 10.4 µM | actives 0.14% (n = 360,000) | AID 602329;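 active means mean normalized replicate activity at least 40 and at least half of replicates scoring 40 or more; inconclusive means only one of the two criteria met; inactive means mean below 40 and under half of replicates reaching 40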;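 further: 0% = median of neutral control wells and 100% = median of positive control wells; inhibitors cause a drop in the FAM fluorescence signal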
Target sequence (Q92698 whole entry, looked up): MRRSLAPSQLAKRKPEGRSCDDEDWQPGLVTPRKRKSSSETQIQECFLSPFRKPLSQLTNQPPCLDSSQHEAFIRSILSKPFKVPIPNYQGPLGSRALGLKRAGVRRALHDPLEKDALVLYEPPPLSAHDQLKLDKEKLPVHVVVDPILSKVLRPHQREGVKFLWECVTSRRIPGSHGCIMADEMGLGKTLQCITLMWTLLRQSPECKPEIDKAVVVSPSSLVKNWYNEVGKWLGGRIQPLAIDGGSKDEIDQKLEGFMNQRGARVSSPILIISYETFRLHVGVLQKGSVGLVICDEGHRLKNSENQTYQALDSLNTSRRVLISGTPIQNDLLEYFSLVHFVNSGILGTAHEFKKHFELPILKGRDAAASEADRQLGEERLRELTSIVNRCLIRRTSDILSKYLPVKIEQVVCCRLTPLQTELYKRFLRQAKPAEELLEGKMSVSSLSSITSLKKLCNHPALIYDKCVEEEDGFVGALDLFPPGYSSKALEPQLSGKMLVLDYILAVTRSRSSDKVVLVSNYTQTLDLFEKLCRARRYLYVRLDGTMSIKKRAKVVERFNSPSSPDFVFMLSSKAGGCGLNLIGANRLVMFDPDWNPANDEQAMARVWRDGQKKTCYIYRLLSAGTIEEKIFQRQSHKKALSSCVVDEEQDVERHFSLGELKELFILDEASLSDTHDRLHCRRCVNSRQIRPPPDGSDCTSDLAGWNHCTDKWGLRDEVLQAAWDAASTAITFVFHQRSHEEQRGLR
DNA binding = binds DNA, flagging false Rad54 inhibitor hits; shares compounds with RAD54 inh; Acridine orange-DNA displacement, fluorescence polarization, 20 min; AC50, µM (doses to about 35 µM), inactives show at the top dose activity change, negative = DNA binding; actives 8% (n = 460);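 active means signal drop giving an AC50 within twice the top valid tested concentration of each sample, actives reach about 35 µM in these data; inactive means activity opposite to expected, plus the rest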;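 further: polarization loss reports compound binding to salmon sperm DNA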
Numbers without * were called inactive; ! = not active in a repeat.

Screening Cc1ccc(C)c(OCc2nc(-c3cccnc3)no2)c1 returned RAD54 inh 9.
Screening C=CCc1ccccc1OCC(O)CN1CCN(CCN2C(=O)c3cccc4cccc(c34)C2=O)CC1 (centres undefined) returned FN deposition inh -7, RAD52 inh 24, PAX8 reporter 6, RAD54 inh 99* and DNA binding 0%.
`O=C(/C=C/c1ccccc1)c1ccc(NC2=NCCCS2)cc1` gave FN deposition inh -8, RAD52 inh 27, PAX8 reporter -109 and RAD54 inh -4.
For CCN(CC)CCN(C(=O)c1ccc2ncsc2c1)c1nc2cc3c(cc2s1)OCO3 the results were RAD52 inh 9, PAX8 reporter -100, RAD54 inh inconclusive and DNA binding -5%.
`COc1cc2[nH]c3c(=O)n(CCN(C(C)C)C(C)C)cnc3c2cc1OC` gave FN deposition inh 4, PAX8 reporter -6, RAD54 inh inconclusive and DNA binding 7%.
Screening Cc1ccc2oc(=O)c3cc(C(=O)NCCCN4CCN(C)CC4)sc3c2c1 returned FN deposition inh 0, RAD52 inh 6, PAX8 reporter -3, RAD54 inh 62* and DNA binding -24%.
CCOc1cc2nc(-c3ccc(OC)c(OC)c3)nc(NCCCN3CCOCC3)c2cc1OC was read as FN deposition inh 14, PAX8 reporter 13, RAD54 inh 85* and DNA binding inactive.
`COc1cc2nc(N(CCCN(C)C)C(=O)c3ccc(S(=O)(=O)N(C)C4CCCCC4)cc3)sc2cc1OC` gave FN deposition inh 4, RAD52 inh 45, PAX8 reporter -3 and RAD54 inh 23.
CCN1CCN(C(=S)Nc2ccc3nc(N4CCN(CC)CC4)cc(C)c3c2)CC1 was read as RAD54 inh 62* and DNA binding 1%.
Screening CCOC(=O)c1cnc2c(Cl)cccc2c1NCCCN1CCOCC1 returned FN deposition inh -1, RAD52 inh 16, PAX8 reporter 23, RAD54 inh inconclusive and DNA binding -22%.
CCOC(=O)c1c(C)n(C)c2ccc(OCC(O)CN3CCN(C)CC3)cc12 (centres undefined) was read as FN deposition inh -2, RAD52 inh 1, PAX8 reporter -23, RAD54 inh inconclusive and DNA binding -14%.
For C#CCOCCOCCOCCNc1nc(N2CCOCC2)nc(N2CCN(C(=O)[C@H](CCCCN)n3cc([C@@H](N)CC(C)C)nn3)CC2)n1 the results were FN deposition inh 0, RAD52 inh -10, PAX8 reporter -8 and RAD54 inh -2.
`COc1ccc([Si](C)(C)[C@H]2[C@H](CCO)O[C@@]3(C(=O)N(Cc4ccccc4)c4ccc(N5CCCCC5=O)cc43)[C@@H]2C)cc1` gave RAD52 inh -14, PAX8 reporter 26 and RAD54 inh -3.
Screening Cc1ccc2nc(C)c3c(c2c1)N(c1ccc(F)cc1)CC3 returned FN deposition inh 13, RAD52 inh 41, PAX8 reporter 16, RAD54 inh inconclusive and DNA binding -14%.
CC(=O)Nc1sc2c(c1-c1nc3ccccc3s1)CN(C(C)C)CC2 was read as FN deposition inh 2, RAD52 inh inactive, PAX8 reporter 26, RAD54 inh 67* and DNA binding 17µM*.
CN(C)c1cc(NC(=O)CNC(C)(C)C)c2ccccc2n1 was read as FN deposition inh 3, RAD52 inh 28, PAX8 reporter 7, RAD54 inh 76* and DNA binding -11%.
Screening CCOCCCNC(=S)Nc1ccc2nc(N3CCCC3)cc(C)c2c1 returned RAD54 inh 60* and DNA binding -8%.
`C[C@@H]1NS(=O)(=O)c2c(F)cccc2O[C@@H]1c1ccccc1` gave FN deposition inh 13, RAD52 inh -11 and PAX8 reporter -1.
c1ccc2c(c1)[nH]c1c(N3CCN(C4CCCCC4)CC3)ncnc12 was read as FN deposition inh 11, PAX8 reporter -11, RAD54 inh inconclusive and DNA binding 4%.
Screening O=C(CN1CCCC1)Nc1ccc(-c2nc3cc(NC(=O)CN4CCCC4)ccc3o2)cc1 returned RAD54 inh inconclusive and DNA binding -22%.
Screening CCCC(c1nnnn1Cc1ccc(OC)cc1)N1CCN(c2ccccc2)CC1 (centres undefined) returned RAD54 inh inconclusive and DNA binding -10%.
`CCCCCCCCN1C(=O)[C@H](CC(=O)N2CCN(C(=O)c3ccco3)CC2)C[C@@]2(C(=O)OCC)CCCC=C12` gave RAD52 inh -9 and PAX8 reporter 87*.
CN1CCN(c2ncnc3c2[nH]c2ccc(F)cc23)CC1 was read as RAD54 inh 76* and DNA binding -3%.
COc1ccc(OC)c(NC(=O)c2ccc(OC3CSC3)cc2)c1 was read as RAD52 inh -26, PAX8 reporter -20 and RAD54 inh 1.
Cc1c(Cl)ccc(S(=O)(=O)NCCCn2ccnc2)c1Cl was read as FN deposition inh -3, RAD52 inh 0, PAX8 reporter 2, RAD54 inh inconclusive and DNA binding -9%.
CC1CCCCC1NC(=O)C1Cc2ccccc2CN1S(C)(=O)=O (centres undefined) was read as RAD54 inh inconclusive and DNA binding -10%.
Screening CS(=O)(=O)Nc1ccc2c(c1)[C@H]1C[C@@H](CC(=O)NCc3ccc(-c4ccccc4)cc3)O[C@@H](CO)[C@H]1O2 returned FN deposition inh -6, PAX8 reporter 7 and RAD54 inh -14.
Screening CN(C)CCOc1ncnc2c1oc1ccccc12 returned RAD54 inh 15.
`O=C(CN1CCCC1)NCc1ccccc1` gave FN deposition inh -2, RAD52 inh 2, PAX8 reporter -2 and RAD54 inh -10.
O=C(Nc1nnc(COc2ccc(F)cc2)s1)c1ccco1 was read as FN deposition inh -3, RAD52 inh -20, PAX8 reporter -11, RAD54 inh inconclusive and DNA binding -6%.
Screening Cc1cc(C)c2nc(C)cc(Nc3ccc(C(=O)NCCO)cc3)c2c1 returned FN deposition inh 6, RAD52 inh 6, PAX8 reporter 5, RAD54 inh 50* and DNA binding -22%.
Screening Cc1ccc(-c2nc(N3CCN(C)CC3)c3ccccc3n2)cc1 returned FN deposition inh 6, RAD52 inh 5, PAX8 reporter -10, RAD54 inh 57* and DNA binding -15%.
c1ccc(SCCN2CCN(c3ccccc3)CC2)cc1 was read as FN deposition inh -5, RAD52 inh 10, PAX8 reporter -18 and RAD54 inh -5.
`COc1ccc(N(CC(=O)Nc2cccnc2)S(=O)(=O)c2ccccc2)cc1Cl` gave FN deposition inh 4, RAD52 inh -9, PAX8 reporter 0 and RAD54 inh -2.
Cc1noc(C)c1NC(=O)N(C)C[C@H]1Oc2c(NS(=O)(=O)c3ccc(F)cc3)cccc2C(=O)N([C@H](C)CO)C[C@H]1C was read as RAD52 inh 5, PAX8 reporter 9 and RAD54 inh -12.
Screening Cc1cccc(C)c1OCc1nnc(SCC(=O)O)n1-c1c(C)cccc1C returned FN deposition inh 10, RAD52 inh -23 and PAX8 reporter 18.
